Experimental findings from ChEMBL document CHEMBL1133668, “Synthesis and antiviral activity of novel anti-VZV 5-substituted uracil nucleosides with a cyclopropane sugar moiety” (J Med Chem, 2000) are described below.

One may read the IC50 as the concentration that inhibits the measured activity by half. Read a high IC50 as lower potency. For orientation: CC50 means the concentration that lowers cell viability or growth by half. The low end stands for greater toxicity to the cells, the high end for lower toxicity to the cells.

A short description of assay [1]: Tested for inhibitory activity against Herpes simplex virus type-1(HSV-1), activity is expressed as IC50. The class given is functional.
In a further assay the test system is Vero. Briefly: Tested for cytotoxicity in vero cells, activity is expressed as CC50. It is filed as functional. As to conditions: Chlorocebus sabaeus.
Assay [2] concerns HEL. Briefly: Tested for inhibitory activity against Varicella zoster virus(VZV) by plaque reduction assay using HEL cells. It is filed as functional, cell-based. As to conditions: Homo sapiens.
In assay [3] the test system is MRC5. Briefly: Tested for Antiherpetic activity against HSV-1 from Tomioka strain in MRC-5 cell lines. The class given is functional, cell-based. The conditions noted are these: Homo sapiens. The essentials: (§1)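 Plaque reduction assay in MRC-5 cells, with HSV-1 Tomioka or HSV-2 strain 186 as the challenge virus. […] MRC-5 cells came from a commercial source.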
The subject of assay [4] is MRC5. Briefly: Tested for Antiherpetic activity against VZV from clinical isolates of MRC-5 cell lines.(average of six isolates). It is filed as functional, cell-based. As to conditions: Homo sapiens.
The test system of assay [5] is MRC5. Put plainly: Tested for Antiherpetic activity against HSV-2 from 186 strain in MRC-5 cell lines. The class given is functional, cell-based. The conditions noted are these: Homo sapiens. The essentials:
as §1

Assay [6] has as its system HEL. Briefly: Tested for Antiherpetic activity against VZV from Kawaguchi strain in HEL cell lines. As to conditions: Homo sapiens. It is filed as functional, cell-based.
Assay [7] has as its system HEL. Put plainly: Tested for Antiherpetic activity against VZV from clinical isolates of HEL cell lines.(average of 11 isolates). It is filed as functional, cell-based. As to conditions: Homo sapiens.

In brackets after ≈: the same amount, converted by molar mass.

In the case of `Cc1cn(CC2(CO)CC2CO)c(=O)[nH]c1=O` (configuration not stated), the IC50 in assay [1] is > 500 mg/L; in the assay with HEL [2] it was > 100 mg/L. Besides, the CC50 with Vero is > 500 mg/L.

Consider `Nc1nc(O)c2ncn(C[C@]3(CO)C[C@H]3CO)c2n1`, for which the IC50 with MRC5 [3] was 0.0093 mg/L (≈ 0.0351 µM); in assay [1], 0.02 mg/L (≈ 0.0754 µM); with MRC5 [4] it was 0.21 mg/L (≈ 0.792 µM); in the assay on HEL [2] it was 0.67 mg/L (≈ 2.53 µM); with MRC5 [5], 0.12 mg/L (≈ 0.452 µM); in the assay with HEL [6] it was 0.67 mg/L (≈ 2.53 µM). Moreover, the CC50 in the assay with Vero stood at 240 mg/L (≈ 905 µM).

Consider `O=c1[nH]c(=O)n(CC2(CO)CC2CO)cc1/C=C/Cl` (configuration not stated), for which the IC50 is 4.3 mg/L (≈ 15 µM) in assay [1] and 0.07 mg/L (≈ 0.244 µM) in the assay with HEL [2]. Further, in the assay on Vero, the CC50 is > 500 mg/L.

For `O=c1[nH]c(=O)n(CC2(CO)CC2CO)cc1F` (configuration not stated), the IC50 in assay [1] is > 500 mg/L; with HEL [2] it was > 100 mg/L. Also, the CC50 in the assay with Vero was > 500 mg/L.

In the case of `O=c1[nH]c(=O)n([C@@H]2O[C@H](CO)[C@@H](O)[C@H]2O)cc1/C=C/Br`, the IC50 worked out at 0.14 mg/L (≈ 0.401 µM) in the assay on MRC5 [3] and 0.00031 mg/L (≈ 0.000888 µM) in the assay with MRC5 [4].

On to `O=c1[nH]c(=O)n(CC2(CO)CC2CO)cc1Br` (configuration not stated), for which the values for the half-maximal inhibitory concentration (IC50) (in assay [1]; in the assay on HEL [2]) were 215 mg/L (≈ 705 µM) and 97 mg/L (≈ 318 µM), respectively. In addition, the CC50 in the assay with Vero is > 500 mg/L.

In the case of `O=c1[nH]c(=O)n(CC2(CO)CC2CO)cc1/C=C/I` (configuration not stated), the half-maximal inhibitory concentration (IC50) in assay [1] is 24.6 mg/L (≈ 65.1 µM); in the assay on HEL [2], 0.054 mg/L (≈ 0.143 µM). Also, in the assay with Vero, it took 330 mg/L (≈ 873 µM) to reach half-maximal cytotoxicity (CC50).

On to `O=c1ccn(CC2(CO)CC2CO)c(=O)[nH]1` (configuration not stated), for which the values for the IC50 (in assay [1]; with HEL [2]) were > 500 mg/L and > 100 mg/L, respectively. For the same compound, the CC50 in the assay on Vero was > 500 mg/L.

As to `O=c1[nH]c(=O)n(CC2(CO)CC2CO)cc1Cl` (configuration not stated), the IC50 in assay [1] is 295 mg/L (≈ 1130 µM); in the assay with HEL [2], > 100 mg/L. Also, the CC50 with Vero was > 500 mg/L.

In the case of `O=c1[nH]c(=O)n(CC2(CO)CC2CO)cc1/C=C/Br` (configuration not stated), the IC50 in the assay on MRC5 [3] is 0.77 mg/L (≈ 2.33 µM); with HEL [7], 0.097 mg/L (≈ 0.293 µM); in assay [1], 14.5 mg/L (≈ 43.8 µM); in the assay on MRC5 [4], 0.035 mg/L (≈ 0.106 µM); in the assay with HEL [2], 0.027 mg/L (≈ 0.0815 µM); in the assay with MRC5 [5], > 100 mg/L. For the same compound, in the assay on HEL [6], the half-maximal inhibitory concentration (IC50) came out at 0.027 mg/L (≈ 0.0815 µM). The CC50 in the assay with Vero was > 500 mg/L.

For `C#Cc1cn(CC2(CO)CC2CO)c(=O)[nH]c1=O` (configuration not stated), the IC50 is 310 mg/L (≈ 1240 µM) in assay [1] and > 100 mg/L in the assay with HEL [2]. Also, in the assay on Vero, the 50% cytotoxic concentration (CC50) was > 500 mg/L.

Turning to `O=c1[nH]c(=O)n(CC2(CO)CC2CO)cc1I` (configuration not stated), the half-maximal inhibitory concentration (IC50) in assay [1] stood at 90 mg/L (≈ 256 µM); in the assay with HEL [2] it was 9.3 mg/L (≈ 26.4 µM). Also, the cytotoxic concentration (CC50) in the assay with Vero is > 500 mg/L.

For `Nc1nc2c(ncn2COCCO)c(=O)[nH]1` [ACYCLOVIR], the values for the IC50 (in the assay with MRC5 [3]; in assay [1]; in the assay with MRC5 [5]) were 0.29 mg/L (≈ 1.29 µM), 0.81 mg/L (≈ 3.6 µM) and 0.25 mg/L (≈ 1.11 µM), respectively. The compound further showed a CC50 with Vero of 820 mg/L (≈ 3640 µM).

As to `Nc1nc(O)c2ncn(CCC(CO)CO)c2n1` [PENCICLOVIR], the IC50 with MRC5 [3] amounted to 0.54 mg/L (≈ 2.13 µM); in the assay on HEL [7], 10 mg/L (≈ 39.5 µM); in the assay on MRC5 [5], 1.2 mg/L (≈ 4.74 µM); in the assay with HEL [6] it was 5.6 mg/L (≈ 22.1 µM).
